Results on 25 compounds are retold here after ChEMBL document CHEMBL4219080, “Discovery of novel 4-aryl-thieno[1,4]diazepin-2-one derivatives targeting multiple protein kinases as anticancer agents” (Bioorg Med Chem, 2018).

A short description of assay [1]: Antiproliferative activity against human A375P cells after 24 hrs by MTT assay. The assay is classed as functional. The method, boiled down:
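A375P cells grown in DMEM with 10% FBS and 1% penicillin/streptomycin at 37 °C, 5% CO₂. Harvested with trypsin-EDTA, seeded at 5×10³ cells/well and incubated 24 h before dosing with a 12-point, 3-fold serial dilution. Viability by MTT reduction, absorbance at 590 nm. IC50 derived by curve fitting.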
In general terms: Formazan colour is commonly taken as a measure of viable cells.

The subject of another assay is U-937. Description: Antiproliferative activity against human U937 cells after 24 hrs by MTT assay. The conditions noted are these: U-937, 24 h. The assay is classed as functional. The method, boiled down:
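U937 cells kept in RPMI 1640 with 10% FBS, 1% penicillin/streptomycin and 25 mM HEPES (37 °C, 5% CO₂). Seeded at 5×10³ cells/well and held 24 h before exposure to 12 concentrations in 3-fold serial dilution. MTT reduction read at 570 nm. IC50 obtained by curve fitting.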

Assay [2] concerns the target Vascular endothelial growth factor receptor 3 (Homo sapiens) (UniProt P35916). The assay is described as follows: Inhibition of human FLT4 using poly[Glu:Tyr] (4:1) as substrate at 10 uM after 40 mins in presence of [gamma-33P]-ATP by liquid scintillation counting method.
In assay [3] the target is T1, Macrophage colony-stimulating factor 1 receptor (Homo sapiens, UniProt P07333). Description: Inhibition of human FMS using myelin basic protein as substrate after 40 mins in presence of [gamma-33P]-ATP by liquid scintillation counting method. The essentials:
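Radiometric filter-binding assay with human FMS (5–10 mU) in 25 mM Tris pH 7.5, 0.02 mM EGTA, 0.66 mg/mL myelin basic protein and 10 mM magnesium acetate, with [γ-33P]ATP (approx. 500 cpm/pmol). Started with Mg-ATP mix and run 40 min at room temperature. Stopped with 3% phosphoric acid, spotted on P30 filtermat, washed in 75 mM phosphoric acid then methanol, scintillation counted.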

Assay [4] concerns the target T2, Platelet-derived growth factor receptor beta (Homo sapiens, UniProt P09619). The assay is described as follows: Inhibition of human PDGFRb using poly[Glu:Tyr] (4:1) as substrate at 10 uM after 40 mins in presence of [gamma-33P]-ATP by liquid scintillation counting method.
Assay [5] has as its target T3, Proto-oncogene tyrosine-protein kinase receptor Ret (Homo sapiens, UniProt P07949). The assay is described as follows: Inhibition of RET (unknown origin) after 40 mins in presence of [gamma-33P]-ATP by liquid scintillation counting method.
Assay [6] deals with Receptor-type tyrosine-protein kinase FLT3 (Homo sapiens) (UniProt P36888). Description: Inhibition of human FLT3 using EAIYAAPFAKKK peptide as substrate at 10 uM after 40 mins in presence of [gamma-33P]-ATP by liquid scintillation counting method.
Assay [7] has as its target T3, Proto-oncogene tyrosine-protein kinase receptor Ret. Description: Inhibition of human RET using KKKVSRSGLYRSPSMPENLNRPR as substrate at 10 uM after 40 mins in presence of [gamma-33P]-ATP by liquid scintillation counting method.
The target of assay [8] is T4, Receptor-type tyrosine-protein kinase FLT3 (Homo sapiens, UniProt P36888).
T4 sequence (P36888 whole entry): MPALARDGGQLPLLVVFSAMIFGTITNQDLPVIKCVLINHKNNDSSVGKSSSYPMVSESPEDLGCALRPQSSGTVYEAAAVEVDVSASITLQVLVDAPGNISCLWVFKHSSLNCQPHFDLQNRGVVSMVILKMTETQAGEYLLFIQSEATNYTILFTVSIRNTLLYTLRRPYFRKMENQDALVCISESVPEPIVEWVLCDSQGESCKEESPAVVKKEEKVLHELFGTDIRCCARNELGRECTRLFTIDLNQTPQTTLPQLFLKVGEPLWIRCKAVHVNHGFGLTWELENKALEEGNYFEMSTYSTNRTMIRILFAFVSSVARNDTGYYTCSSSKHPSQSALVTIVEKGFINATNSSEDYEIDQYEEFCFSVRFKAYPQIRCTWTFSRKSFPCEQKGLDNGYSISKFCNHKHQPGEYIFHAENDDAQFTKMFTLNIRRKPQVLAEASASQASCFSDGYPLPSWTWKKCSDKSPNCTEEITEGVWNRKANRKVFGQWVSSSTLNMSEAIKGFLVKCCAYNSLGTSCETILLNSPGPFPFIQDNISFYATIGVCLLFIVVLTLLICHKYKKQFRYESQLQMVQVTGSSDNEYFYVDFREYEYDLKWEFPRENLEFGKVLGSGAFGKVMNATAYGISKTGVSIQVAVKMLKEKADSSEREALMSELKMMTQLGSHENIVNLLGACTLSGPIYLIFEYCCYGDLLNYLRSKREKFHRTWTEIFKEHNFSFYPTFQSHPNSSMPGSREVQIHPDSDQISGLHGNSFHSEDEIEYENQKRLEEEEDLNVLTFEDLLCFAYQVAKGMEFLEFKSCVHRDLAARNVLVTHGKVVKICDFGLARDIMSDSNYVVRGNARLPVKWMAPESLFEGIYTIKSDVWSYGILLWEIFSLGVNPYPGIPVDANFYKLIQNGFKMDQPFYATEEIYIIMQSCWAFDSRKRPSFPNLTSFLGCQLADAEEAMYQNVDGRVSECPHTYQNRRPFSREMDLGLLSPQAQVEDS
Description: Inhibition of FLT3 (unknown origin) after 40 mins in presence of [gamma-33P]-ATP by liquid scintillation counting method.

In assay [9] the target is T2, Platelet-derived growth factor receptor beta. Description: Inhibition of PDGFRb (unknown origin) after 40 mins in presence of [gamma-33P]-ATP by liquid scintillation counting method.
Assay [10] concerns the target T1, Macrophage colony-stimulating factor 1 receptor. Description: Inhibition of human FMS using myelin basic protein as substrate at 10 uM after 40 mins in presence of [gamma-33P]-ATP by liquid scintillation counting method.

The source made the active and inactive calls. The calls are words filed in the database; no cut-off is given here.

T1 sequence (P07333 whole entry): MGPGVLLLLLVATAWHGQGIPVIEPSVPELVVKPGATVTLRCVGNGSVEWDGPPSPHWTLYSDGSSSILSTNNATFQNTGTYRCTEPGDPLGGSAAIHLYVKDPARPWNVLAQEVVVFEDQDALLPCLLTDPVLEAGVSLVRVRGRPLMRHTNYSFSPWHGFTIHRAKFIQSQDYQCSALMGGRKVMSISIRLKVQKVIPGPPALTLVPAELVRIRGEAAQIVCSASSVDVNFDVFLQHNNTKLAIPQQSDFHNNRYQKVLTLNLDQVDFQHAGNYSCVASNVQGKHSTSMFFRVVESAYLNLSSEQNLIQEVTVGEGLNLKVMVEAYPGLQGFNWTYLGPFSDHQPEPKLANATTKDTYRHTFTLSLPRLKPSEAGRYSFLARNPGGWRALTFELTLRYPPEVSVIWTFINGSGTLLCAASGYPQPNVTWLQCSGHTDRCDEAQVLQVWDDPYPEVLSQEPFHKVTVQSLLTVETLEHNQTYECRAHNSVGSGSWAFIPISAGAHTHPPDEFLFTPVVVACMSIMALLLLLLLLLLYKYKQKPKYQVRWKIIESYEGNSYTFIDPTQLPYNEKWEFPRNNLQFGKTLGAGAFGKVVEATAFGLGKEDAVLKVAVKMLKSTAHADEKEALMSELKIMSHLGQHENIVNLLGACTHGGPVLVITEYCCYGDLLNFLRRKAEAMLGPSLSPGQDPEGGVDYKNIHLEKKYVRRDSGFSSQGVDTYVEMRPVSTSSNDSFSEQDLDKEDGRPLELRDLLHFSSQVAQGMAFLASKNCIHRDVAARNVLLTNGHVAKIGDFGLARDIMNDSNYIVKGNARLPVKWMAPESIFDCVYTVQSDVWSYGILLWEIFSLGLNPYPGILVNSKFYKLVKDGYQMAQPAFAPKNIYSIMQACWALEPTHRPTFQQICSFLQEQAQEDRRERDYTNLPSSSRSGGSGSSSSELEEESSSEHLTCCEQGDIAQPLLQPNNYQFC
T2 sequence (P09619 whole entry): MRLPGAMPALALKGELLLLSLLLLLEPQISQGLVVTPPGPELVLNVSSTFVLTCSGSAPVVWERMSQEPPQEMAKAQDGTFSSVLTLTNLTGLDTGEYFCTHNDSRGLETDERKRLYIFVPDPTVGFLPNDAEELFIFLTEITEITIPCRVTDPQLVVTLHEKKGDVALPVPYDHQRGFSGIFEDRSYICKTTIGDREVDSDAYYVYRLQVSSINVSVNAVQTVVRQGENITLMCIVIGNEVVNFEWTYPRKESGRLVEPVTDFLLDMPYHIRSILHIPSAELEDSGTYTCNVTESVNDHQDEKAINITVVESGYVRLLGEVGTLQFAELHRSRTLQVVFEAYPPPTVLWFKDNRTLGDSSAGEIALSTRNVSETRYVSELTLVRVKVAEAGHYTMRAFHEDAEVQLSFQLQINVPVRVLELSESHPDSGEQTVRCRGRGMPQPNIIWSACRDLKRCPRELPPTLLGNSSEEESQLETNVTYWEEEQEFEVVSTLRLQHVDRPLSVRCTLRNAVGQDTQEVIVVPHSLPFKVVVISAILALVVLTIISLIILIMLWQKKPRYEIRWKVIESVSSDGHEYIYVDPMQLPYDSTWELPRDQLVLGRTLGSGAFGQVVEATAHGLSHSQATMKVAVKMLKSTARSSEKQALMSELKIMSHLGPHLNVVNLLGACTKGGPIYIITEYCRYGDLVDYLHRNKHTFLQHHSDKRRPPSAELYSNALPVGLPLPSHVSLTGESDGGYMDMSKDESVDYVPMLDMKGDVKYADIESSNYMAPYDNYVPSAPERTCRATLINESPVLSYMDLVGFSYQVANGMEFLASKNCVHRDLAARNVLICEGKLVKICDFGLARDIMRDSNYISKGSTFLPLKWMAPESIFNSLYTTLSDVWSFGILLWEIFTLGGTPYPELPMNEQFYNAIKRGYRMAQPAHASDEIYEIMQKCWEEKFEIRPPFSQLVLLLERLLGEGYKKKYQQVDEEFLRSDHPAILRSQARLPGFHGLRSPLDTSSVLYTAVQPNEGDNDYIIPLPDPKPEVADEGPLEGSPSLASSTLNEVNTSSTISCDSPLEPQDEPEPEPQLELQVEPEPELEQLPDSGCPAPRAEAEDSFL
T3 sequence (P07949 whole entry): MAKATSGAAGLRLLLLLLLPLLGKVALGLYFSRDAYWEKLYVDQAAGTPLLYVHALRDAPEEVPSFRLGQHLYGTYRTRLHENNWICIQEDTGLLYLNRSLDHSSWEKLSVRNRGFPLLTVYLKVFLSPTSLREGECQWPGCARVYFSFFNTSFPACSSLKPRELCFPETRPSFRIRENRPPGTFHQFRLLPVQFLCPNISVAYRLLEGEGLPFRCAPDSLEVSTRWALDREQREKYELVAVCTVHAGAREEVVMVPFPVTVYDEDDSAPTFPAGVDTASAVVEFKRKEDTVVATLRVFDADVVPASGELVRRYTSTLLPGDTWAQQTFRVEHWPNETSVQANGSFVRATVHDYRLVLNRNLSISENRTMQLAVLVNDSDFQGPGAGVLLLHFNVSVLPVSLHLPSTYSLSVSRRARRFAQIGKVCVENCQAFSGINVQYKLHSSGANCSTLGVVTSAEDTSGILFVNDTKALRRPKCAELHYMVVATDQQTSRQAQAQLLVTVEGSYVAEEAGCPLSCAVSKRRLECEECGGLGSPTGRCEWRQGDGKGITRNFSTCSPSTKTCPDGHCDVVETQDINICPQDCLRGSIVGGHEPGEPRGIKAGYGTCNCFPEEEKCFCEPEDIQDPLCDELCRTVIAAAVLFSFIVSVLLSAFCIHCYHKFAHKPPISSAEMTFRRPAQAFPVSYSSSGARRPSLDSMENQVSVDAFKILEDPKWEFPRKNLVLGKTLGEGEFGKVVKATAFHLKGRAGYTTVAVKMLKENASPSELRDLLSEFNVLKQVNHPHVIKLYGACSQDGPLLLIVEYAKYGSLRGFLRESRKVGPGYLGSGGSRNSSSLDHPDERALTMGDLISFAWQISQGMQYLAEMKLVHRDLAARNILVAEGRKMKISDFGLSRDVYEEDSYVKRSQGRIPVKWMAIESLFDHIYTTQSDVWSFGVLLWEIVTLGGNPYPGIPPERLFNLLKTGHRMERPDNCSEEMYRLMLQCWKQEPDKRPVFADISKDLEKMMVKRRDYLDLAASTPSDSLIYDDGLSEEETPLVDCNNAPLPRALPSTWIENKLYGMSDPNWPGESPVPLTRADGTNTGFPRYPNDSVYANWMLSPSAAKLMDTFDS
Vascular endothelial growth factor receptor 3 (Homo sapiens), sequence (P35916 whole entry): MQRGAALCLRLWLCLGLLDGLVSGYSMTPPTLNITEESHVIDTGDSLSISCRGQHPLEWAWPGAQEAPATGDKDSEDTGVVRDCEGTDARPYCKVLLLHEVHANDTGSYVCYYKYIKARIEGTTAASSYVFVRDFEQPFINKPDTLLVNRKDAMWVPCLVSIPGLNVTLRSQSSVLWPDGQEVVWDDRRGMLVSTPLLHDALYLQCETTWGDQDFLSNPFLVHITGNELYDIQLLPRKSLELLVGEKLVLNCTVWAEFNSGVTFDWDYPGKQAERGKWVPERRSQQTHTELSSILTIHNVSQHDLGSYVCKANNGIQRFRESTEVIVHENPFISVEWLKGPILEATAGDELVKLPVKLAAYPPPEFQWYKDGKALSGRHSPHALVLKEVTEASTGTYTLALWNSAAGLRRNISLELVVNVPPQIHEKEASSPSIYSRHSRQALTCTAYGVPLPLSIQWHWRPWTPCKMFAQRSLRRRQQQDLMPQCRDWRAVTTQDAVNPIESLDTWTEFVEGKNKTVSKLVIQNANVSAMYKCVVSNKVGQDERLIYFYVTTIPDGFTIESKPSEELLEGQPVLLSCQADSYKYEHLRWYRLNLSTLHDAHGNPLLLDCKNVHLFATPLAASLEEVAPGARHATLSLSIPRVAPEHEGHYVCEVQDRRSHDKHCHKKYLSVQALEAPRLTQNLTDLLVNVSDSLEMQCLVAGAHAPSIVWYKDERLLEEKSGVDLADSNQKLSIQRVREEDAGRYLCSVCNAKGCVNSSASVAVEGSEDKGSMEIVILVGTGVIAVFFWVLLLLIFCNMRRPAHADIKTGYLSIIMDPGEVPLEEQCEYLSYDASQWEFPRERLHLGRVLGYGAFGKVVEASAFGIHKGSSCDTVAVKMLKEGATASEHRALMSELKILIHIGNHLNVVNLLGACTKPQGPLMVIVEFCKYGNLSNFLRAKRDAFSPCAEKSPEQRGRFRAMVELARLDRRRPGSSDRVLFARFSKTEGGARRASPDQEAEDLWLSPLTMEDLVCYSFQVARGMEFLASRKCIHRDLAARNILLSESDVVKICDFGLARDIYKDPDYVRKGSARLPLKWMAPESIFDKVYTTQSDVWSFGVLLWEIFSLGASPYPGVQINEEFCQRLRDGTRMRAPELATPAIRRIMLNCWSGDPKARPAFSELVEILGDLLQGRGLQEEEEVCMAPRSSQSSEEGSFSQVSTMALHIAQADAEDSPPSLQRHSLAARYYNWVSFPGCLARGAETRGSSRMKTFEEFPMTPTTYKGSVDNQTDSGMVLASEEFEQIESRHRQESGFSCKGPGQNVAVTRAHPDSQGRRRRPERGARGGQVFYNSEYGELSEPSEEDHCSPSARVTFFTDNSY

The GI50 is the concentration that inhibits growth by half. The low end stands for greater sensitivity of the cells, the high end for lower sensitivity of the cells. Consider `CNC(=O)c1cc(Oc2ccc(NC(=O)Nc3ccc(Cl)c(C(F)(F)F)c3)cc2)ccn1` [SORAFENIB], for which the GI50 was 3.4 µM in [1] and 2.34 µM in the assay on U-937.

For `O=C1CC(c2cccc(NC(=O)Nc3ccc(Cl)cc3)c2)=Nc2cscc2N1`, the GI50 came to 5.04 µM in assay [1] and 4.55 µM in the assay with U-937.

As for `CN1CCN(c2cc(C(=O)Nc3ccc(C4=Nc5cscc5NC(=O)C4)cc3)cc(C(F)(F)F)c2)CC1`, the GI50 (in assay [1]; with U-937) was more than 30 µM in each case.

In the case of `O=C1CC(c2ccc(NC(=O)Nc3ccc(Cl)c(C(F)(F)F)c3)cc2)=Nc2cscc2N1`, the GI50 came out at 1.7 µM in assay [1] and 4.08 µM with U-937.

On to `O=C1CC(c2ccc(NC(=O)c3ccccc3-c3ccccc3)cc2)=Nc2cscc2N1`, for which the GI50 in [1] was more than 30 µM; in the assay with U-937, 3.77 µM.

`CC(=O)N1CCC(C(=O)Nc2ccc(C3=Nc4cscc4NC(=O)C3)cc2)CC1`: the GI50 in assay [1] is more than 30 µM.

Compound `O=C1CC(c2ccc(NC(=O)c3cnn(-c4ccccc4)c3C(F)(F)F)cc2)=Nc2cscc2N1` gave a concentration for 50% growth inhibition (GI50) in assay [1] of 6.85 µM.

For `O=C1CC(c2ccc(NC(=O)Nc3ccc(Cl)c(Cl)c3)cc2)=Nc2cscc2N1`, in assay [1], the 50% growth inhibitory concentration (GI50) amounted to 2.06 µM.

Take `O=C1CC(c2ccc(NC(=O)c3ccc(Cl)c(C(F)(F)F)c3)cc2)=Nc2cscc2N1`: the GI50 in assay [1] amounted to 7.85 µM. Compared with the last compound, the GI50 is about 3.8-fold higher.

For the compound `O=C1CC(c2cccc(NC(=O)Nc3ccc(Cl)c(C(F)(F)F)c3)c2)=Nc2cscc2N1`, the results for the GI50 (in assay [1]; in the assay with U-937) were 8.25 µM and 14.3 µM, respectively.

`O=C1CC(c2cccc(NC(=O)Nc3ccc(Cl)c(Cl)c3)c2)=Nc2cscc2N1`: the GI50 in assay [1] stood at 11 µM; in the assay with U-937, 3.2 µM.

Take `Cc1c(C)c2c(c(C)c1O)CC[C@](C)(C(=O)Nc1cccc(C3=Nc4cscc4NC(=O)C3)c1)O2`: the GI50 in [1] was more than 30 µM.

As for `O=C1CC(c2cccc(NC(=O)c3cnn(-c4ccccc4)c3C(F)(F)F)c2)=Nc2cscc2N1`, growth in the assay on U-937 was halved (GI50) at 9.64 µM.

Regarding `O=C1CC(c2ccc(NC(=O)c3cc(N4CCOCC4)cc(C(F)(F)F)c3)cc2)=Nc2cscc2N1`, in [1], the GI50 turned out to be 3.45 µM.

For the compound `O=C(Cc1c[nH]c2ccccc12)Nc1cccc(C2=Nc3cscc3NC(=O)C2)c1`, the GI50 (in [1]; in the assay on U-937) was more than 30 µM each time.

`O=C1CC(c2cccc(NC(=O)c3cnc4ccccc4c3)c2)=Nc2cscc2N1` gave a GI50 in assay [1] of 6.87 µM.

`O=C(Cc1c[nH]c2ccccc12)Nc1ccc(C2=Nc3cscc3NC(=O)C2)cc1`: the GI50 (in [1]; with U-937) was more than 30 µM in each case.

In turn, `CN1CCN(c2cc(C(=O)Nc3cccc(C4=Nc5cscc5NC(=O)C4)c3)cc(C(F)(F)F)c2)CC1` yielded a GI50 in assay [1] of 3.04 µM.

As a reminder, the IC50 is the concentration that inhibits the measured activity by half. For the compound `CCN1CCN(Cc2ccc(NC(=O)Nc3ccc(C4=Nc5cscc5NC(=O)C4)cc3)cc2C(F)(F)F)CC1`, the inhibition entry in [2], in assay [4], in assay [6], in assay [7] and in [10] was “Active” in each case. The IC50 was 0.00373 µM in assay [3], 0.0716 µM in assay [5], 0.0279 µM in [8] and 0.0634 µM in assay [9]. Moreover, it took 0.32 µM to inhibit growth in assay [1] by half (GI50).

As for `O=C1CC(c2cccc(NC(=O)c3ccccc3-c3ccccc3)c2)=Nc2cscc2N1`, the GI50 is 3.25 µM in assay [1] and 1.03 µM in the assay on U-937.

For the compound `O=C1CC(c2ccc(NC(=O)Nc3ccc(Cl)cc3)cc2)=Nc2cscc2N1`, the GI50 was 3.12 µM in assay [1] and 0.964 µM in the assay on U-937.

Consider `CCN1CCN(Cc2ccc(NC(=O)Nc3cccc(C4=Nc5cscc5NC(=O)C4)c3)cc2C(F)(F)F)CC1`, for which the GI50 in assay [1] was 1.82 µM; in the assay on U-937, 2.75 µM.

`O=C(Cc1ccc(-c2ccccc2)cc1)Nc1ccc(C2=Nc3cscc3NC(=O)C2)cc1` displayed a GI50 in [1] of 8.7 µM. That is a single-digit micromolar value.

In assay [1], `O=C1CC(c2cccc(NC(=O)c3ccc(Cl)c(C(F)(F)F)c3)c2)=Nc2cscc2N1` gave a GI50 of 4.99 µM.

As for `O=C1CC(c2cccc(NC(=O)c3cc(N4CCOCC4)cc(C(F)(F)F)c3)c2)=Nc2cscc2N1`, the GI50 in [1] amounted to 1.98 µM.
